ChEMBL document CHEMBL5724801, “EUbOPEN Chemogenomics Library - Multiplex” (2024)
Several values for one entry are separate records, joined by “and”; a condition that tells them apart may be missing. Equal values may be shown once.

System: Fibroblast
Assay: Multiplex assay against human fibroblast
Type: toxicity, cell-based
Method in brief: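 Imaging took place on a CQ1 microscope at 37°C and 5% CO2 once compound had been added to live cells stained at seeding with Hoechst33342, BioTracker Green Microtubule Cytoskeleton Dye, MitoTracker Red and Annexin V Alexa Fluor 680. CellPathfinder machine-learning gating classed cells as Hoechst high-intensity objects or normal cells, classed normal cells as having healthy, pyknosed or fragmented nuclei, and classed pyknosed cells as mitotic or apoptotic. Tubulin, mitochondrial-mass and membrane-permeability phenotypes are per cents of the healthy-nucleus cells.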

[1] = 12 h, 1 µM, compound concentration 1 uM
[2] = 12 h, 10 µM, compound concentration 10 uM
[3] = 24 h, 1 µM, compound concentration 1 uM
[4] = 24 h, 10 µM, compound concentration 10 uM
[5] = 48 h, 1 µM, compound concentration 1 uM
[6] = 48 h, 10 µM, compound concentration 10 uM

## CCc1cc2cc(NS(=O)(=O)c3ccc(C#N)cc3)ccc2n(CC)c1=O
[1]
  Population Apoptotic (%): 42%
  Population Fragmented Nuclei (%): 16% and 27%
  Population Healthy Nuclei (%): 64% and 40%
  Population Hoechst High Intensity Objects (%): 1% and 6%
  Population Membrane Permeable-Phenotype (%): 1% and 9%
  Population Mitochondria Different-Phenotype (%): 3% and 7%
  Population Mitotic Cells (%): 57%
  Population Normal (%): 98% and 93%
  Population Pyknosed Nuclei (%): 18% and 32%
  Population Tubulin-Different-Phenotype (%): 24% and 39%
  Total Cell Count: 157 and 173
[2]
  Population Apoptotic (%): 42% and 18%
  Population Fragmented Nuclei (%): 18% and 19%
  Population Healthy Nuclei (%): 54% and 43%
  Population Hoechst High Intensity Objects (%): 1% and 5%
  Population Mitochondria Different-Phenotype (%): 5% and 6%
  Population Mitotic Cells (%): 57% and 81%
  Population Normal (%): 98% and 94%
  Population Pyknosed Nuclei (%): 26% and 37%
  Population Tubulin-Different-Phenotype (%): 65% and 74%
  Total Cell Count: 133 and 153
[3]
  Population Apoptotic (%): 53% and 43%
  Population Fragmented Nuclei (%): 19% and 26%
  Population Healthy Nuclei (%): 63% and 48%
  Population Hoechst High Intensity Objects (%): 5% and 6%
  Population Membrane Permeable-Phenotype (%): 1% and 9%
  Population Mitochondria Different-Phenotype (%): 4% and 8%
  Population Mitotic Cells (%): 46% and 56%
  Population Normal (%): 94% and 93%
  Population Pyknosed Nuclei (%): 17% and 25%
  Population Tubulin-Different-Phenotype (%): 26% and 51%
  Total Cell Count: 157 and 164
[4]
  Population Apoptotic (%): 50% and 32%
  Population Fragmented Nuclei (%): 19% and 22%
  Population Healthy Nuclei (%): 58% and 38%
  Population Hoechst High Intensity Objects (%): 2% and 9%
  Population Membrane Permeable-Phenotype (%): 1% and 6%
  Population Mitochondria Different-Phenotype (%): 6% and 12%
  Population Mitotic Cells (%): 50% and 67%
  Population Normal (%): 97% and 90%
  Population Pyknosed Nuclei (%): 22% and 39%
  Population Tubulin-Different-Phenotype (%): 59% and 72%
  Total Cell Count: 130 and 145
[5]
  Population Apoptotic (%): 52% and 37%
  Population Fragmented Nuclei (%): 24% and 33%
  Population Healthy Nuclei (%): 59% and 50%
  Population Hoechst High Intensity Objects (%): 3% and 5%
  Population Membrane Permeable-Phenotype (%): 0% and 12%
  Population Mitochondria Different-Phenotype (%): 4% and 8%
  Population Mitotic Cells (%): 47% and 62%
  Population Normal (%): 96% and 94%
  Population Pyknosed Nuclei (%): 15% and 16%
  Population Tubulin-Different-Phenotype (%): 27% and 60%
  Total Cell Count: 150 and 156
[6]
  Population Apoptotic (%): 60%
  Population Fragmented Nuclei (%): 17% and 30%
  Population Healthy Nuclei (%): 62% and 48%
  Population Hoechst High Intensity Objects (%): 1% and 7%
  Population Mitochondria Different-Phenotype (%): 12% and 7%
  Population Mitotic Cells (%): 40% and 39%
  Population Normal (%): 98% and 92%
  Population Pyknosed Nuclei (%): 19% and 20%
  Population Tubulin-Different-Phenotype (%): 61% and 69%
  Total Cell Count: 129 and 145

## Cc1ccccc1C(=O)Nc1ccc(C(=O)N2CCCC(N(C)C)c3ccccc32)cc1.Cl (centres undefined)
[1]
  Population Apoptotic (%): 52% and 36%
  Population Fragmented Nuclei (%): 16% and 22%
  Population Healthy Nuclei (%): 71% and 55%
  Population Hoechst High Intensity Objects (%): 0% and 1%
  Population Membrane Permeable-Phenotype (%): 0% and 10%
  Population Mitochondria Different-Phenotype (%): 5% and 3%
  Population Mitotic Cells (%): 47% and 63%
  Population Normal (%): 100% and 98%
  Population Pyknosed Nuclei (%): 12% and 21%
  Population Tubulin-Different-Phenotype (%): 31% and 45%
  Total Cell Count: 167 and 155
[2]
  Population Apoptotic (%): 58% and 45%
  Population Fragmented Nuclei (%): 26% and 29%
  Population Healthy Nuclei (%): 50% and 47%
  Population Hoechst High Intensity Objects (%): 1% and 4%
  Population Membrane Permeable-Phenotype (%): 1% and 4%
  Population Mitochondria Different-Phenotype (%): 12%
  Population Mitotic Cells (%): 41% and 54%
  Population Normal (%): 98% and 95%
  Population Pyknosed Nuclei (%): 22% and 23%
  Population Tubulin-Different-Phenotype (%): 70% and 61%
  Total Cell Count: 108 and 109
[3]
  Population Apoptotic (%): 38% and 43%
  Population Fragmented Nuclei (%): 15% and 28%
  Population Healthy Nuclei (%): 76% and 49%
  Population Hoechst High Intensity Objects (%): 1% and 5%
  Population Membrane Permeable-Phenotype (%): 0% and 8%
  Population Mitochondria Different-Phenotype (%): 8% and 2%
  Population Mitotic Cells (%): 61% and 56%
  Population Normal (%): 98% and 94%
  Population Pyknosed Nuclei (%): 8% and 21%
  Population Tubulin-Different-Phenotype (%): 30% and 50%
  Total Cell Count: 160 and 157
[4]
  Population Apoptotic (%): 58% and 57%
  Population Fragmented Nuclei (%): 30% and 37%
  Population Healthy Nuclei (%): 58% and 42%
  Population Hoechst High Intensity Objects (%): 1% and 4%
  Population Membrane Permeable-Phenotype (%): 0% and 9%
  Population Mitochondria Different-Phenotype (%): 12% and 11%
  Population Mitotic Cells (%): 41% and 42%
  Population Normal (%): 98% and 95%
  Population Pyknosed Nuclei (%): 11% and 20%
  Population Tubulin-Different-Phenotype (%): 68% and 72%
  Total Cell Count: 111 and 107
[5]
  Population Apoptotic (%): 33% and 53%
  Population Fragmented Nuclei (%): 13% and 32%
  Population Healthy Nuclei (%): 79% and 50%
  Population Hoechst High Intensity Objects (%): 3%
  Population Membrane Permeable-Phenotype (%): 0% and 8%
  Population Mitochondria Different-Phenotype (%): 4% and 5%
  Population Mitotic Cells (%): 66% and 46%
  Population Normal (%): 96%
  Population Pyknosed Nuclei (%): 7% and 17%
  Population Tubulin-Different-Phenotype (%): 28% and 54%
  Total Cell Count: 158 and 155
[6]
  Population Apoptotic (%): 91% and 73%
  Population Fragmented Nuclei (%): 24% and 43%
  Population Healthy Nuclei (%): 60% and 43%
  Population Hoechst High Intensity Objects (%): 7% and 3%
  Population Membrane Permeable-Phenotype (%): 0% and 8%
  Population Mitochondria Different-Phenotype (%): 12% and 14%
  Population Normal (%): 92% and 96%
  Population Pyknosed Nuclei (%): 14% and 13%
  Population Tubulin-Different-Phenotype (%): 51% and 70%
  Total Cell Count: 88 and 113
